Rows were chosen to be rich in hits. Some 5% of all compounds tested hit in one or more screens of this group.
Beta apoptosis: beta cell apoptosis inhibition. INS-1E cytokine-induced death, ATP luminescence, 48 h; percent of positive-control rescue, neutral wells zero. 300,000 compounds, 0.8% hits. AID 435005. protection from apoptosis, % (no concentration beside the values);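 active = Every replicate reaches about 75%, or at least half do and their mean reaches it too, limit read from the data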;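 note: 0% = cytokine-treated negative control wells and 100% = positive control rescue; higher means more ATP so stronger rescue from cytokine killing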
UPR CHOP act: activators of apoptotic arm of unfolded protein response (CHOP); CHO-CHOP luciferase reporter, UPR activation, luminescence; percent of tunicamycin response over DMSO baseline; activation, % at 10 µM; 330,000 compounds, 0.34% hits; AID 449763;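 active = at 10 µM dose, activation of 40% or more, normalized to positive control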;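 note: 100% = tunicamycin at 10 µg/mL and 0% = DMSO alone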
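Dosing – one dose, 10 µM in 0.5% DMSO · System – CHO-CHOP cells, stable luciferase reporter of PERK-eIF2a-CHOP signalling · Input – 500 cells/well · Control set – tunicamycin 10 µg/mL final as positive, DMSO-only wells as negative · Timing – 6 h compound treatment, 37 °C · Measure – % activation vs tunicamycin · Technique – luminescence read with Steady-Glo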
Mdm2-MdmX inh: disrupts the human Mdm2-MdmX interaction; O15151+Q00987; SaOS-2 split-luciferase Mdm2/MdmX complementation, luminescence; inhibition, % at 8 µM; 330,000 compounds, 3% hits; AID 485346;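 active = inhibition of at least 50% at 8 µM in the primary screen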
Target sequence (O15151 whole entry, looked up): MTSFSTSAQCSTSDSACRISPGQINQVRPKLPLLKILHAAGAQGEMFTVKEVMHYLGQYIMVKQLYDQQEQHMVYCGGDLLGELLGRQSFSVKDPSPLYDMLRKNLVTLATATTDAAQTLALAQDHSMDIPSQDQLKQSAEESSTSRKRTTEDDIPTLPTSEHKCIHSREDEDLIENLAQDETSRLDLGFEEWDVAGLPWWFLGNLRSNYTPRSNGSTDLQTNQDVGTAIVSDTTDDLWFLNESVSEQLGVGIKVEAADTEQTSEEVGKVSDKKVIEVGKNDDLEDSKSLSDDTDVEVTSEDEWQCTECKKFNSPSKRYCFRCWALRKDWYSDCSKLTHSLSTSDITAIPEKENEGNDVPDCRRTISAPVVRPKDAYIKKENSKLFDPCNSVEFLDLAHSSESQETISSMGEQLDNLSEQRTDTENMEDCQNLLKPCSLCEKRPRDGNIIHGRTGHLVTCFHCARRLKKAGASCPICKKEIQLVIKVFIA
Target sequence (Q00987 whole entry, looked up): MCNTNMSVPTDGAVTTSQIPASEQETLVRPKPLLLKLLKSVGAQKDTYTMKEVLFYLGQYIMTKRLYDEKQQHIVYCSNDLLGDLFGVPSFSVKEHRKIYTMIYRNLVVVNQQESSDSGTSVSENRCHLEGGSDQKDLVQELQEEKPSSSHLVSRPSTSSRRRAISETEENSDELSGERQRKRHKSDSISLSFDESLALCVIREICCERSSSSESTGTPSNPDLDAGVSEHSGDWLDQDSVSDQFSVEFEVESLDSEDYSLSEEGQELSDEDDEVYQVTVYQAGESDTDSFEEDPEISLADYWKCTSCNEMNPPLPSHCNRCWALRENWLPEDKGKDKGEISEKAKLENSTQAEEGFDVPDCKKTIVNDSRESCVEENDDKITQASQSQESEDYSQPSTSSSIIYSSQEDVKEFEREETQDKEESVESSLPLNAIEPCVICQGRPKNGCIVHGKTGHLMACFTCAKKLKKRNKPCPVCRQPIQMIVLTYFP
CSC inhib: cancer stem cell inhibition; cancer stem cell-like cells viability, luminescence; inhibition, % at 7.5 µM; 300,000 compounds, 1.1% hits; AID 2717; in the data active = inhibition above about 75%; tested in HMLE shEcad cells
T cruzi inh: T. cruzi replication inhibition; T. cruzi beta-gal in NIH3T3, luminescence, 90 h; inhibition, % (test concentration not listed); 300,000 compounds, 1.4% hits;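 active = mean inhibition across valid replicates above about 55%, limit read from the data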;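 note: signal also drops with host cell toxicity which is not excluded here; 0% = plate median of DMSO wells and 100% = zero luminescence signal; higher percent means less beta-gal luminescence so fewer parasites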
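Read-out: Parasite load inhibition, % | Test system: Mouse NIH/3T3 fibroblasts infected with β-gal-expressing T. cruzi Tulahuen C4 | Amount: 5,000 cells/well | Medium: DMEM, 2% fetal bovine serum | Signal: GalScreen β-gal luminescence, detergent lysis, 60 min | Timing: 3 h attach, ≥90 h co-culture | Also added: Tulahuen C4 trypomastigotes, 5000/well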
XBP1 UPR activ: adaptive UPR (XBP1) activation. CHO-XBP1 luciferase reporter, IRE1-XBP1 UPR activation, luminescence; percent of tunicamycin response, DMSO as zero. activation, % at 20 µM. 330,000 compounds, 0.33% hits;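 active = versus positive control, 20 µM dose yields 30% or more activation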;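 note: 100% = tunicamycin at 10 µg/mL and 0% = DMSO only wells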
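Material: CHO-XBP1 cells stably carrying IRE1-XBP1-driven luciferase reporter / Amount: 1000 cells per well / Compound: 20 µM, 1% DMSO / Times: 6 h treatment, 37 °C / Detection: luciferase luminescence / Measure: % activation of reporter signal versus tunicamycin and DMSO controls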
Mdm2 MdmX conf: confirmation of human Mdm2/MdmX interaction inhibitors. shares compounds with Mdm2-MdmX inh. Mdm2-MdmX binding, luminescent assay. inhibition, % at 8 µM. 10,000 compounds, 55% hits; in the data active = inhibition above about 40%
Full FLuc ctr: inhibits full-length luciferase, flagging false Mdm2/MdmX hits; AID 504607; inhibition, % at 8 µM; shares compounds with Mdm2-MdmX inh; SaOS-2 full-length luciferase counterscreen, luminescence; 6,200 compounds, 77% hits;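 active = mean inhibition at 8 µM reaching about 37%, which flags the compound as non-specific, limit read from the data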;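 note: p53-null SaOS-2 cells with luciferase driven by a doxycycline-inducible promoter; compound on cells about two nights before reading with doxycycline added after day one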
* marks the source's active call; other numbers are inactive results; ? = inconclusive; / = no result given.

SMILES	Beta apoptosis	UPR CHOP act	Mdm2-MdmX inh	CSC inhib	T cruzi inh	XBP1 UPR activ	Mdm2 MdmX conf	Full FLuc ctr
COC(=O)N1C(=O)[C@](c2ccc(Cl)cc2)(C(C)C)N1C(=O)OC	0	2	56*	25	-13	-1	40	51*
COC(=O)c1c(-c2ccsc2)sc2ccc(-c3cc(OC)c(OC)c(OC)c3)cc12	1	1	64*	56	/	3	33	/
COc1ccc([N+](=O)[O-])cc1NC(=O)CSCc1ccc(Br)cc1	-3	2	51*	/	-1	3	-3	/
CC(=O)c1sc2c(c1N)c(=O)[nH]c(=O)n2-c1ccccc1	-7	1	7	-2	-13	-5	/	/
Cc1nc(S(=O)(=O)N(C)c2ccccc2)c(C#N)c(C)c1Cl	-4	-1	96*	-12	-10	-1	93*	57*
Cc1cc(Cl)c(S(=O)(=O)N2CCN(c3ccc(F)cc3)CC2)cc1OCC(N)=O	/	0	32	11	5	-3	/	/
COCCn1c(-c2ccc(-c3ccc([N+](=O)[O-])cc3Br)o2)nc2c1c(=O)[nH]c(=O)n2CC(C)C	-1	-1	18	30	51	-2	/	/
CC(C)(C)OC(=O)N[C@H](C(=O)OC(C)(C)C)c1ccc2c(c1)OCO2	-1	1	23	-24	/	-1	/	/
O=C(Nc1ccc(Cl)c(C(F)(F)F)c1)[C@@H]1CC=C[C@@H]2CCN(Cc3ccc(Cl)c(Cl)c3)C(=O)[C@@H]21	8	1	63*	35	50	4	1	/
COc1cccc2sc(N(CCN(C)C)C(=O)c3ccc4c(c3)CCCC4)nc12	5	-1	13	-1	4	1	/	/
CC/C(O)=C1\C(=O)CCCC1=NCc1nc2ccccc2[nH]1	-5	2	10	13	1	-2	/	/
COc1ccc(CNC(=O)Cn2ncn3c(cc4ccccc43)c2=O)cc1	-4	2	67*	-6	-6	0	11	/
O=[N+]([O-])c1cc(C(F)(F)F)ccc1NCCNC(=S)Nc1ccc(Cl)cc1	36	2	89*	106*	?	6	27	/
Cc1ccc(S(=O)(=O)N2CCCCC2)cc1NC(=O)COc1ccccc1F	6	1	21	-15	0	-1	/	/
COc1cc(-c2noc(C)c2C#Cc2ccsc2)cc(OC)c1OC	10	1	65*	64	14	15	68*	78*
CCN1C(=O)c2cccc3c(NC(=O)c4ccccc4)ccc1c23	-4	0	36	-7	-17	8	/	/
Cc1cc(=O)oc2cc(OCc3ccc(C(=O)OCC(=O)N(C)C4CCS(=O)(=O)C4)cc3)ccc12 (stereo not drawn)	2	1	1	-5	9	-2	/	/
NS(=O)(=O)c1ccc(CNC(=O)CSc2nc3ccc(Cl)cc3[nH]2)cc1	-7	-1	3	-1	5	-2	/	/
NS(=O)(=O)c1ccc(NC(=O)C(=O)NCCC(=O)O)cc1	1	3	-14	-10	-8	-1	/	/
CCN1CCN(c2ccc(S(=O)(=O)N3CCCCC3)cc2NC(=O)/C=C/c2cc(OC)ccc2OC)CC1	11	6	100*	0	47	2	45*	63*
CCN(CC)CCNC(=O)c1c(C)n(-c2ccccc2)c2cc(Br)c(OC)cc12	11	0	81*	6	17	1	38	38*
Cc1cc(/C=C2\SC(=Nc3ccc(F)cc3)NC2=O)c(C)n1-c1ccc(S(N)(=O)=O)cc1	18	-2	61*	52	5	4	47*	59*
O=c1cc(CN2CCN(C/C=C/c3ccccc3)CC2)c2cc(O)c(-c3ccccc3)cc2o1	20	7	50*	13	39	8	42*	65*
N/C(=N\OC(=O)c1ccc([N+](=O)[O-])cc1)c1ccc(Br)cc1	0	7	-24	-5	5	0	/	/

Bioassay records from PubChem BioAssay.
